Drawing on ChEMBL document CHEMBL1121426, “Structure-activity study of antiulcerous and antiinflammatory drugs by discriminant analysis” (J Med Chem, 1980), this text covers logP and inhibition in vivo for five compounds.

A short description of series [1]: Partition coefficient (logP). The series is classed as physicochemical. The settings on record: octanol/water.
The test system of the next series is Rattus norvegicus. Briefly: Antiulcer activity in rat at the dose of 20 mg/kg administered intraperitoneally. The format is functional. The following applies: ip, route intraperitoneal. In a few lines: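 Pyloric ligation was done under ether on Wistar-King rats (200-250 g, 10 per group) fasted 24 h. Drug was suspended at 10 mg/mL in 0.9% saline with a trace of Tween 80 and given ip at 20 mg/kg; controls received saline. Forestomach ulcers were scored macroscopically 18 h later as an ulcer index. Percent inhibition was taken versus the mean control index; error <±10%.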

The structures appear in SMILES notation.

Broadly, the logP is a log measure of how a compound divides between an organic and an aqueous phase. Lower therefore signals lower lipophilicity. A word on the inhibition in vivo: it is the change of the read-out against control, counted positive when it falls. `Nc1nc(N)nc(-c2cc(Br)ccc2F)n1` showed a logP in series [1] of 1.94. The inhibition in vivo at 20 mg/kg with Rattus norvegicus is 100%.
For `COc1ccc(Br)cc1-c1nc(N)nc(N)n1` the same measures were 1.53 and 49%.
For `CS(=O)(=O)c1cccc(-c2nc(N)nc(N)n2)c1` the same measures were 0.29 and -6%.
For `Nc1nc(N)nc(-c2cc(F)ccc2Br)n1` the same measures were 1.45 and 78%.
Take `Nc1nc(N)nc(-c2cc(Cl)ccc2F)n1`: in series [1], the logP was 1.81. In the series with Rattus norvegicus, the inhibition in vivo at 20 mg/kg turned out to be 89%.
